Source: ChEMBL document CHEMBL2331340, “Novel antitumor indolizino[6,7-b]indoles with multiple modes of action: DNA cross-linking and topoisomerase I and II inhibition” (J Med Chem, 2013)
Calls of active or inactive are those of the source. No cut-off for these calls is given here.

Key:
[1] = target: DNA topoisomerase 2-alpha (Homo sapiens) (UniProt P11388); settings: 50 to 200 uM
HCT-116 = assay: Cytotoxicity against human HCT116 cells after 72 hrs by Alamar blue assay; assay type: functional, cell-based; settings: HCT-116, 72 h
Outline: (§1)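 Cells exposed to compound for 72 h, then Alamar blue added with a further 10−12 h at 37 °C and a spectrophotometric read. IC50 from six or seven concentrations by median-effect analysis; mean ± STDEV, n = 3. CL141T is a line derived from a patient lung tumor passaged as a SCID mouse xenograft.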

[2] = Cytotoxicity against human OECM1 cells after 72 hrs by Alamar blue assay; assay type: functional, cell-based; settings: OECM1, 72 h
Outline: as §1

KB = assay: Cytotoxicity against human KB cells after 72 hrs by Alamar blue assay
A549 = assay: Cytotoxicity against human A549 cells after 72 hrs by Alamar blue assay; assay type: functional, cell-based; settings: A549, 72 h
Outline: as §1

[3] = target: T1, DNA topoisomerase 1 (Homo sapiens) (UniProt P11387); assay: Inhibition of DNA topoisomerase 1 (unknown origin)-mediated relaxation of supercoiled pHOT DNA at 25 to 200 uM after 30 to 45 mins by agarose gel electrophoresis
T1 sequence (whole entry): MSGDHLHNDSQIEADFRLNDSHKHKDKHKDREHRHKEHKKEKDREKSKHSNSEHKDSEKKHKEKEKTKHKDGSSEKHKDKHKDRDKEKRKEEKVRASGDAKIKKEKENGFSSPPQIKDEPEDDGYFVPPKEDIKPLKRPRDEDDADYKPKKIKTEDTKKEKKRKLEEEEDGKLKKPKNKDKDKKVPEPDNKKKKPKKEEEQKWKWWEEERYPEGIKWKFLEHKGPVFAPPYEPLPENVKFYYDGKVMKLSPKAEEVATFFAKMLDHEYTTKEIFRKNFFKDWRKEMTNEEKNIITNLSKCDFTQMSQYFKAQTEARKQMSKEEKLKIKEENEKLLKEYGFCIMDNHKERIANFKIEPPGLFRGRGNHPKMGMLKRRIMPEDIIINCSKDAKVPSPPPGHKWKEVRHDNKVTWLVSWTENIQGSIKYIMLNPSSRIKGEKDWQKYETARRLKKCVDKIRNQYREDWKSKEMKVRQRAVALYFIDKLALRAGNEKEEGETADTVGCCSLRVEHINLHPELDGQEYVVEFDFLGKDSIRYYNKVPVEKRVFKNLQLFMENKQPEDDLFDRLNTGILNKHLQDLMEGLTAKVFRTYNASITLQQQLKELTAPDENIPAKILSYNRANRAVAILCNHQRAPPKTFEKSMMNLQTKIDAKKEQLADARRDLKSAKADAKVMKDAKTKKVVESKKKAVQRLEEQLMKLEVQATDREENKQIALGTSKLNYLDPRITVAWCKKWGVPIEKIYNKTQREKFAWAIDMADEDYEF
Outline: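 Supercoiled pHOT DNA (200 ng) and compound in 10 mM Tris-HCl pH 7.9 with 1 mM EDTA at 37 °C. Reaction started with 1 unit topo I, run 30−45 min, stopped with 10% SDS. Products separated on 1% agarose at 50 V for 90 min and stained with ethidium bromide.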

MES-SA = assay: Resistance factor, ratio of IC50 for human MES-SA/Dx5 cells to IC50 for human MES-SA cells; assay type: functional
[4] = Cytotoxicity against human MES-SA/Dx5 cells after 72 hrs by Presto Blue assay; assay type: functional, cell-based; settings: MES-SA/Dx5, 72 h
Outline: (§2)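 MES-SA and doxorubicin-resistant MES-SA/dx5 cells exposed for 72 h, then PrestoBlue added for 3 h at 37 °C, absorbance read at 570 and 600 nm. IC50 by median-effect analysis of six or seven concentrations; mean ± STDEV of three to six independent experiments.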

[5] = Resistance factor, ratio of IC50 for human KB-VIN10 cells to IC50 for human KB cells; assay type: functional
PC-3 = assay: Cytotoxicity against human PC3 cells after 72 hrs by Alamar blue assay; assay type: functional, cell-based; settings: PC-3, 72 h
Outline: as §1

MX1 [6] = assay: Cytotoxicity against human MX1 cells after 72 hrs by SRB assay; assay type: functional, cell-based; settings: MX1, 72 h
HT-29 = assay: Cytotoxicity against human HT-29 cells after 72 hrs by Alamar blue assay; assay type: functional, cell-based; settings: HT-29, 72 h
Outline: as §1

[7] = Cytotoxicity against human KB-VIN10 cells after 72 hrs by Alamar blue assay; settings: KB-VIN10, 72 h
[8] = Cytotoxicity against human MES-SA cells after 72 hrs by Presto Blue assay; assay type: functional, cell-based
Outline: as §2

[9] = Cytotoxicity against human CL141T cells after 72 hrs by Alamar blue assay; assay type: functional, cell-based
Outline: as §1

[10] = target: DNA topoisomerase 2-alpha (Homo sapiens) (UniProt P11388); assay: Inhibition of DNA topoisomerase 2 (unknown origin)-mediated relaxation of supercoiled pHOT DNA after 30 to 45 mins by agarose gel electrophoresis
Outline: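 Supercoiled pHOT DNA (125 ng) with compound in buffer stated as 0.5 M Tris-HCl pH 8.0, 1.5 M NaCl, 100 mM MgCl2, 5 mM DTT, 300 μg/mL BSA, 20 mM ATP, at 37 °C. Methods state 6 units topo II, figure legend 5 units; 30−45 min, SDS stop. Products run on 1% agarose and stained with ethidium bromide.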

[11] = Cytotoxicity against human HEL299 cells; assay type: cell-based; settings: HEL 299
CCRF-CEM = assay: Cytotoxicity against human CCRF-CEM cells after 72 hrs by XTT assay; assay type: functional, cell-based
Outline: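 CCRF-CEM T-ALL cells incubated with compound for 72 h. XTT with phenazine methosulfate then added for 6 h at 37 °C, absorbance read at 450 and 630 nm. IC50 from six or seven concentrations by median-effect analysis; mean ± STDEV, n = 3.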

Mus musculus = assay: Toxicity in nude mouse xenografted with human MX1 cells assessed as body weight loss at 35 mg/kg, iv qd administered 4 days measured for 20 days; assay type: organism-based; set-up: dose 35 mg/kg, route intravenous; settings: in vivo, 480 h
[12] = Cell cycle arrest in human CL141T cells assessed as accumulation at sub-G1 phase at 0.5 x IC50 to 2 x IC50 after 72 hrs by propidium iodide staining-based FACS flow cytometric analysis; assay type: functional
Outline: (§3)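 CL141T cells treated at 0.5-, 1- and 2-fold IC50 for 24, 48 and 72 h. Cells fixed in ice-cold 70% EtOH, then stained with 4 μg/mL propidium iodide in PBS with 1% Triton X-100 and 0.1 mg/mL RNase A. Phase distribution from flow cytometry DNA histograms; sub-G1 fraction scored as well.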

Escherichia coli = assay: Induction of Escherichia coli pEGFP-N1 DNA interstrand cross-linking at 1 to 10 uM after 2 hrs by alkaline agarose gel shift assay
Outline: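 Plasmid pEGFP-N1 DNA (1500 ng) incubated with compound at 1, 5 and 10 μM in 3 mM NaCl/1 mM sodium phosphate pH 7.4/1 mM EDTA, 2 h at 37 °C. DNA then BamHI-linearized, EtOH-precipitated, denatured in 0.5 N NaOH/10 mM EDTA, run on 0.8% alkaline agarose at 4 °C (18 V, 22 h), stained with ethidium bromide.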

MX1 [13] = assay: Antitumor activity against human MX1 cells xenografted in nude mouse assessed as tumor growth inhibition at 35 mg/kg, iv qd administered 4 days measured on day 20 relative to vehicle-treated control; assay type: functional; settings: read-out: TGI
[14] = Cell cycle arrest in human CL141T cells assessed as accumulation at G2/M phase at 2 x IC50 after 24 hrs by propidium iodide staining-based FACS flow cytometric analysis; assay type: functional
Outline: as §3

[15] = Cell cycle arrest in human CL141T cells assessed as accumulation at S phase at 3.75 to 15 uM after 24 hrs by propidium iodide staining-based FACS flow cytometric analysis; assay type: functional
Outline: as §3

[16] = Cell cycle arrest in human CL141T cells assessed as accumulation at G2/M phase at 0.5 x IC50 to 1 x IC50 after 48 to 72 hrs by propidium iodide staining-based FACS flow cytometric analysis; assay type: functional
Outline: as §3

Chain of DNA topoisomerase 2-alpha (Homo sapiens) (P11388 whole entry): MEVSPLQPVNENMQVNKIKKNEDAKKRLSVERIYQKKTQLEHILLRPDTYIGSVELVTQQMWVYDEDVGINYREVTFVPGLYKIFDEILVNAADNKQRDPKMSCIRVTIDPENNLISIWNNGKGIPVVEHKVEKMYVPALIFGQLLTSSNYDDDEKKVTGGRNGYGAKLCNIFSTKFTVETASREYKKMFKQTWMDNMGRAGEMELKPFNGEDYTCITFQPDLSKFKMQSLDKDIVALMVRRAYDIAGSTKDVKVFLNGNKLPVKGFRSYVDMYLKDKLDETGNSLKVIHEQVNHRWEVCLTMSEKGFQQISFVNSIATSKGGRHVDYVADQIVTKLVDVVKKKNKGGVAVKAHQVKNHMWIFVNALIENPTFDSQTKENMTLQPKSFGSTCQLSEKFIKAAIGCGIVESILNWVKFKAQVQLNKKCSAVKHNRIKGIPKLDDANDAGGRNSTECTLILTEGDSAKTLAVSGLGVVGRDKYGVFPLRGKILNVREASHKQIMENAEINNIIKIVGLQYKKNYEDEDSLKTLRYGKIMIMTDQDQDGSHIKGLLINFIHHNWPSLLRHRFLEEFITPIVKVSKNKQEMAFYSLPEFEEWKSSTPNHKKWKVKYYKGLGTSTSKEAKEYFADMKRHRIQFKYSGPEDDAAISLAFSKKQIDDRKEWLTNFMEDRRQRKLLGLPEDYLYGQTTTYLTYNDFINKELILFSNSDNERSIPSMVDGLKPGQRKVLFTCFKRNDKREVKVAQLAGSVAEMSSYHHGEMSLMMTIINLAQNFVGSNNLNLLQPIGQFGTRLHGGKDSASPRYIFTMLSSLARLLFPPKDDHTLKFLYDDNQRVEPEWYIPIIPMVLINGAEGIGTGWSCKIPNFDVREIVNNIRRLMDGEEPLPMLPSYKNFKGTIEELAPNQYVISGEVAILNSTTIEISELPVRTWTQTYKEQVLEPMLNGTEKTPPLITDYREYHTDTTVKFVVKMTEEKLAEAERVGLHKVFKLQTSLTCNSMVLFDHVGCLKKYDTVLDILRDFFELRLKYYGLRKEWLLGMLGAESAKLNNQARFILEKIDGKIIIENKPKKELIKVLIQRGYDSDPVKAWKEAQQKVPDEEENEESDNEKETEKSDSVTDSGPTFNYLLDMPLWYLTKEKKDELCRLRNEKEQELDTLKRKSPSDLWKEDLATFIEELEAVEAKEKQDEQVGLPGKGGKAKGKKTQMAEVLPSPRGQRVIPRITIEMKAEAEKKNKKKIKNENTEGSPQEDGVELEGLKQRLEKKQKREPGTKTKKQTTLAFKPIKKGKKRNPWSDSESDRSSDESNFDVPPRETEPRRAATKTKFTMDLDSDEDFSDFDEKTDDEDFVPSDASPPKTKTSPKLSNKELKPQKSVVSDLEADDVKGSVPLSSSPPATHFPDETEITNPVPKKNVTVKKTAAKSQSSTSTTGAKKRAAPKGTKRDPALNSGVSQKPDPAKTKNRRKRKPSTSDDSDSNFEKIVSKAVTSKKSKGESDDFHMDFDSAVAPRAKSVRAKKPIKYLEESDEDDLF

| SMILES | IC50 (HCT-116) [µM] | IC50 [2] [µM] | IC50 (KB) [µM] | Ratio IC50 [5] | IC50 (PC-3) [µM] | IC50 (MX1 [6]) [µM] | IC50 [7] [µM] | IC50 [9] [µM] | IC50 [11] [µM] | IC50 (CCRF-CEM) [µM] | also measured |
| --- | --- | --- | --- | --- | --- | --- | --- | --- | --- | --- | --- |
| COc1cc([C@@H]2c3cc4c(cc3[C@@H](O[C@@H]3O[C@@H]5CO[C@@H](C)O[C@H]5[C@H](O)[C@H]3O)[C@H]3COC(=O)[C@H]23)OCO4)cc(OC)c1O | – | – | – | – | – | – | – | – | – | – | inhibition [1]: Active |
| CCNC(=O)OCc1c(COC(=O)NCC)c2n(c1C)Cc1c(c3ccccc3n1C)C2 | 2.33 | 1.9 | 2.75 | 0.94 | 4.11 | 0.46 | 2.6 | 2.84 | 15.5 | 0.04 | IC50 (A549): 4.83 µM; inhibition [3]: Active; Ratio IC50 (MES-SA): 0.36; IC50 [4]: 0.28 µM; IC50 (HT-29): 11.3 µM; IC50 [8]: 0.78 µM; inhibition [10]: Dose-dependent effect |
| CC(C)NC(=O)OCc1c(COC(=O)NC(C)C)c(-c2ccc(F)cc2)n2c1Cc1c(n(C)c3ccccc13)C2 | 6.09 | 6.56 | 14.2 | 1.1 | 6.71 | 2.19 | 15.6 | 7.46 | 25.9 | 0.11 | Activity (Mus musculus): Toxic; Activity [12]: Active; Activity (Escherichia coli): Active; inhibition in vivo at 35 mg/kg (MX1 [13]): > 99%; Activity [14]: inactive; Activity [15]: Active; Activity [16]: Active |
